Key:
[1] = tested on: rat primary hippocampal neurons; experiment: Dendritic spine morphology, DiI staining; format: cell-based; settings: for induction of dendritic varicosities: 3 μM peptide, 72 h
[2] = Electron microscopy of fibril formation in DMEM; format: physicochemical; settings: 10 μM peptide, 37°C
Procedure, shortened: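 Peptide was dissolved in 60 mM NaOH, diluted into cell culture medium and sonicated 1 min. It was then incubated at 10 μM in DMEM without serum or cells at 37°C. Morphology was examined by electron microscopy periodically over several days, including 24 and 48 h.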

[3] = CD spectroscopy of conformational transition in phosphate buffer; format: physicochemical; settings: 10 μM peptide, 10 mM sodium phosphate pH 7.4, 25°C; for appearance of the solution at 48–72 h of incubation: agitation; for kinetics of conformational transition by CD, in words: agitation 200 rev./min
Procedure, shortened: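 HFIP-treated peptide films were dissolved in 60 mM NaOH, diluted with water, sonicated 1 min, then diluted with 20 mM sodium phosphate (pH 7.4) to 10 μM. Samples were incubated at 25°C with orbital agitation at 200 rev./min. CD spectra (190–260 nm, 1-mm path) were taken every 2 h for 12 h, then at 24, 48 and 72 h, and background-subtracted. Three independent experiments were run.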

[4] = Electron microscopy of fibril formation in phosphate buffer; format: physicochemical; settings: sodium phosphate pH 7.4, 25°C, 96 h
Procedure, shortened: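 HFIP-treated peptide was dissolved in 60 mM NaOH, sonicated and diluted in sodium phosphate (pH 7.4). It was incubated at 25°C with orbital agitation at 200 rev./min. Aliquots were applied to glow-discharged carbon-coated Formvar grids for 20 min, fixed in 2.5% glutaraldehyde for 4 min, stained with 1% uranyl acetate for 3 min, air-dried and imaged by TEM. Three independent experiments were run.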

[5] = CD spectroscopy of conformational transition in DMEM; format: physicochemical; settings: 10 μM peptide, 37°C
Procedure, shortened: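 Peptide was dissolved in 60 mM NaOH, diluted into cell culture medium and sonicated 1 min. It was then incubated at 10 μM in DMEM without serum or cells at 37°C. Conformation was followed by CD periodically over several days.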

Row | Substance | induction of dendritic varicosities [1] | time by which the fibrillation process appeared complete (electron microscopy) [2] | appearance of the solution at 48–72 h of incubation [3] | kinetics of conformational transition by CD, in words [3] | also measured
1 | Aβ42: Aβ (amyloid β-protein) comprising 42 amino acids, wild-type | abundant varicosities | ≤ 24 h | – | – | effect at 10 μM in the dendritic spine assay ([1]; 10 μM peptide, initial experiments): overt cell death
2 | [Met(O2)^35]Aβ40 [Aβ40-sulfone] | – | – | free of particulate material or precipitates | – | –
3 | [Met(O2)^35]Aβ42 [Aβ42-sulfone] | abundant varicosities | ≤ 24 h | – | behaved similarly to WT Aβ42 | –
4 | [Met(O)^35]-Aβ42 [Aβ42-sulfoxide] | little induction of varicosities | – | – | did not change during the first 24 h | –
5 | [Met(O)^35]Aβ40 [Aβ40-sulfoxide] | – | – | free of particulate material or precipitates | – | abundance of fibrils by electron microscopy [4]: scarce relative to those of WT Aβ40 or Aβ40-sulfone; kinetics of conformational transition by CD in medium, in words [5]: somewhat slower
